# Measured values as given in ChEMBL document CHEMBL4316619 (Bioorg Med Chem Lett, 2019).
# Active and inactive are the calls of the source. No cut-off for these calls is given here.
# Assays:
# [1] = Toxicity in C57BL/6 mouse assessed as adverse effect at 30 mg/kg, ip; format: organism-based; details: in vivo
# [2] = Stability of the compound in mouse liver microsomes assessed as parent compound remaining measured immediately; format: ADME, Microsome; details: read-out: Stability
# Summary of the method: (§1)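 Mouse liver microsomes; percent parent compound remaining measured at 0, 15 and 30 min.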
# [3] = Tmax in C57BL/6 mouse plasma at 30 mg/kg, ip; format: ADME, organism-based; details: C57BL/6, mouse, plasma, read-out: Tmax
# Summary of the method: (§2)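 Male C57BL/6 mice, single intraperitoneal 30 mg/kg dose, N=3. Plasma, liver and lung concentrations followed over time to give concentration-time profiles, from which Tmax, Cmax, terminal t1/2, AUClast and AUCINF were derived.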
# [4] = Cmax in C57BL/6 mouse lung at 30 mg/kg, ip; format: ADME, organism-based; parameters: dose 30 mg/kg, route intraperitoneal
# Summary of the method: (§3)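 Male C57BL/6 mice received a single intraperitoneal dose of 30 mg/kg (N=3). Compound concentrations were followed over time in plasma, liver and lung. Tmax, Cmax, terminal t1/2, AUClast and AUCINF were derived from the mean concentration-time profiles.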
# [5] = AUClast in C57BL/6 mouse liver at 30 mg/kg, ip; format: ADME, organism-based; parameters: dose 30 mg/kg, time 0 - last, route intraperitoneal; summary of the method: as §3
# MDCK [6] = experiment: Cytotoxicity against MDCK cells assessed as reduction in cell viability measured after 48 hrs by CellTiter Glo assay; format: cell-based, Canis lupus familiaris; details: dog
# Summary of the method: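 MDCK cells were incubated with compound under the conditions of the 48 h replication assay. Cytotoxicity was read with the CellTiter-Glo ATP viability assay. Follow-up viability testing used 5, 10, 50 and 100 μM.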
# [7] = (§4) Cytotoxicity against MDCK cells assessed as reduction in cell viability measured on day 5 by Celltiter-Glo luminescence assay; format: cell-based, Canis lupus familiaris; details: dog, MDCK cells
# Summary of the method: (§5)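 MDCK cells were infected with seasonal influenza A strains through NIAID resources and scored for protection from virus-induced cell death. Compounds were tested at four concentrations (0.8, 4, 20, 100 μM). EC50/EC90 (reduction of viral cell death) and CC50 (reduction of cell viability) were derived in μM, and SI50 = CC50/EC50.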
# [8] = Toxicity in C57BL/6 mouse assessed as effect on lungs at 30 mg/kg, ip; format: organism-based; details: in vivo
# [9] = Apparent permeability across apical to basolateral side in human Caco2 cells measured after 2 hrs; format: ADME, cell-based; details: caco-2, 2 h
# Summary of the method: (§6)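 Permeability was measured across Caco-2 monolayers in both directions, apical to basolateral and basolateral to apical. […] Runs were done with and without 3% BSA, and mass recovery (%) was reported for each direction. Efflux ratio = Papp B→A / Papp A→B.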
# [10] = Terminal half life in C57BL/6 mouse plasma at 30 mg/kg, ip; format: ADME, organism-based; details: C57BL/6, mouse, plasma, read-out: beta t1/2 (converted); summary of the method: as §2
# [11] = Cmax in C57BL/6 mouse liver at 30 mg/kg, ip; format: ADME, organism-based; parameters: dose 30 mg/kg, route intraperitoneal; summary of the method: as §3
# [12] = AUC (infinity) in C57BL/6 mouse lung at 30 mg/kg, ip; format: ADME, organism-based; parameters: dose 30 mg/kg, route intraperitoneal, time infinity; summary of the method: as §3
# [13] = Tmax in C57BL/6 mouse liver at 30 mg/kg, ip; format: ADME, organism-based; summary of the method: as §2
# [14] = AUClast in C57BL/6 mouse lung at 30 mg/kg, ip; format: ADME, organism-based; parameters: dose 30 mg/kg, route intraperitoneal, time 0 - last; summary of the method: as §3
# [15] = AUC (infinity) in C57BL/6 mouse plasma at 30 mg/kg, ip; format: ADME, organism-based; parameters: dose 30 mg/kg, route intraperitoneal, time infinity; summary of the method: as §3
# [16] = Tmax in C57BL/6 mouse lung at 30 mg/kg, ip; format: ADME, organism-based; summary of the method: as §2
# [17] = Stability of the compound in mouse liver microsomes assessed as parent compound remaining measured after 15 mins; format: ADME, Microsome; details: read-out: Stability; summary of the method: as §1
# [18] = Cmax in C57BL/6 mouse plasma at 30 mg/kg, ip; format: ADME, organism-based; parameters: dose 30 mg/kg, route intraperitoneal; details: C57BL/6, mouse, plasma, read-out: Cmax; summary of the method: as §3
# [19] = Toxicity in C57BL/6 mouse assessed as effect on liver at 30 mg/kg, ip; format: organism-based; details: in vivo
# [20] = Terminal half life in C57BL/6 mouse liver at 30 mg/kg, ip; format: ADME, organism-based; details: read-out: beta t1/2 (converted); summary of the method: as §2
# [21] = AUC (infinity) in C57BL/6 mouse liver at 30 mg/kg, ip; format: ADME, organism-based; parameters: dose 30 mg/kg, time infinity, route intraperitoneal; summary of the method: as §3
# [22] = Stability of the compound in mouse liver microsomes assessed as parent compound remaining measured after 30 mins; format: ADME, Microsome; details: read-out: Stability; summary of the method: as §1
# [23] = Apparent permeability across basolateral to apical side in human Caco2 cells measured after 2 hrs; format: ADME, cell-based; details: caco-2, 2 h; summary of the method: as §6
# [24] = AUClast in C57BL/6 mouse plasma at 30 mg/kg, ip; format: ADME, organism-based; parameters: dose 30 mg/kg, route intraperitoneal, time 0 - last; summary of the method: as §3
# [25] = Aqueous kinetic solubility of the compound; format: physicochemical; details: buffer
# [26] = Terminal half life in C57BL/6 mouse lung at 30 mg/kg, ip; format: ADME, organism-based; details: read-out: beta t1/2 (converted); summary of the method: as §2
# Saccharomyces cerevisiae = experiment: Effect on growth of Yeast 9526-6-2 harboring pYES at 50 uM measured up to 60 hrs; format: organism-based; details: in vivo
# Summary of the method: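 Control yeast carrying empty pYES and NS1-expressing NS1-pYES strain grown with DMSO or compound at 50 μM. Growth measured as OD600 at 22, 42 and 60 h.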
# [27] = target: Non-structural protein 1 (Influenza A virus (strain A/Puerto Rico/8/1934 H1N1)) (UniProt P03496); experiment: Inhibition of NS1 in Influenza A virus A/PR/8/34 (H1N1) infected in MDCK cells assessed as restoration of protein-induced reduction in IFN-beta mRNA expression at 20 uM measured after 6 hrs by RT-PCR analysis; format: cell-based; details: Influenza A virus (A/Puerto Rico/8/1934(H1N1))
# Summary of the method: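 MDCK cells infected with A/PR/8/34 at MOI 2 and incubated 6 h with compound at 20 μM. Cells harvested; IFN-β and β-actin mRNA detected by RT-PCR. Poly(I:C) lane serves as positive control for IFN-β induction.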
# Influenza A virus [28] = experiment: Antiviral activity against Influenza A virus (A/California/7/2009(H1N1)) infected in MDCK cells assessed as reduction in virus-induced cytopathic effect measured on day 5 by Celltiter-Glo luminescence assay; format: functional, organism-based; details: 120 h; summary of the method: as §5
# Influenza A virus H3N2 = experiment: Antiviral activity against Influenza A virus (A/Brisbane/10/2007(H3N2)) infected in MDCK cells assessed as reduction in virus-induced cytopathic effect measured on day 5 by Celltiter-Glo luminescence assay; format: functional, organism-based; details: 120 h; summary of the method: as §5
# Influenza B virus = experiment: Antiviral activity against Influenza B virus (B/Brisbane/60/2008) infected in MDCK cells assessed as reduction in virus-induced cytopathic effect measured on day 5 by Celltiter-Glo luminescence assay; format: functional, organism-based
# [29] = target: Luciferin 4-monooxygenase (Photinus pyralis) (UniProt P08659); experiment: Effect on firefly luciferase activity expressed in 293 cells at 50 uM by luminescence assay; format: cell-based
# [30] = target: Non-structural protein 1 (Influenza A virus (strain A/Puerto Rico/8/1934 H1N1)) (UniProt P03496); experiment: Inhibition of Influenza A virus A/PR/8/34 (H1N1) NS1 expressed in 293 cells assessed as increase in poly(I:C)-induced IFN-beta reporter activity treated 16 hrs […] measured after 24 hrs by luciferase reporter gene assay; format: cell-based; details: Influenza A virus (A/Puerto Rico/8/1934(H1N1))
# Summary of the method: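 293 cells co-transfected with a human IFN-β promoter-driven firefly luciferase reporter and NS1 expression constructs. At 16 h post-transfection, poly(I:C) 50 μg/mL plus compound (20 μM) or 1% DMSO added for a further 24 h; luciferase read by luminometer. Untransfected cells serve as baseline.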
# Influenza A virus [31] = experiment: Effect on NS1 protein expression in Influenza A virus A/PR/8/34 (H1N1) infected in MDCK cells at 20 uM by Western blot analysis; format: functional, organism-based; details: A/Puerto Rico/8/1934(H1N1)
# Summary of the method: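 MDCK cells, uninfected or infected with A/PR/8/34, treated with DMSO or compound at 20 μM. NS1 protein detected by Western blot, with α-tubulin as loading control.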
# Influenza A virus [32] = experiment: Antiviral activity against Influenza A virus A/PR/8/34 (H1N1) infected in MDCK cells assessed as fold reduction in virus titer at 10 uM measured after 48 hrs by hemagglutination assay relative to control; format: functional, A/Puerto Rico/8/1934(H1N1)
# Summary of the method: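 MDCK cells were infected with A/PR/8/34 (H1N1) at MOI 0.1 and incubated with compound for 48 h. Supernatant virus was then quantified by hemagglutination assay and standard TCID50 analysis. The single-concentration screen used 10 μM and reports fold reduction in titer. Dose-response runs used triplicate cultures, with percent titer decrease back-calculated from TCID50.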
# MDCK [33] = experiment: as §4; format: cell-based, Canis lupus familiaris; details: dog, mdck; summary of the method: as §5
# Sequence of Non-structural protein 1 (Influenza A virus (strain A/Puerto Rico/8/1934 H1N1)) (P03496 whole entry): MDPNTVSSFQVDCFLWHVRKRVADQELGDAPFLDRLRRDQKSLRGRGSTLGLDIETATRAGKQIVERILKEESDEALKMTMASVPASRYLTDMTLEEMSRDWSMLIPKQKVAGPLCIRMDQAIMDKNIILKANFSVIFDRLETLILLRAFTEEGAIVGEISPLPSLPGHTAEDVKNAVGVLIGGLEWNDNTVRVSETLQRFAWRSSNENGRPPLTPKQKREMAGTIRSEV
# Sequence of Luciferin 4-monooxygenase (Photinus pyralis) (P08659 whole entry): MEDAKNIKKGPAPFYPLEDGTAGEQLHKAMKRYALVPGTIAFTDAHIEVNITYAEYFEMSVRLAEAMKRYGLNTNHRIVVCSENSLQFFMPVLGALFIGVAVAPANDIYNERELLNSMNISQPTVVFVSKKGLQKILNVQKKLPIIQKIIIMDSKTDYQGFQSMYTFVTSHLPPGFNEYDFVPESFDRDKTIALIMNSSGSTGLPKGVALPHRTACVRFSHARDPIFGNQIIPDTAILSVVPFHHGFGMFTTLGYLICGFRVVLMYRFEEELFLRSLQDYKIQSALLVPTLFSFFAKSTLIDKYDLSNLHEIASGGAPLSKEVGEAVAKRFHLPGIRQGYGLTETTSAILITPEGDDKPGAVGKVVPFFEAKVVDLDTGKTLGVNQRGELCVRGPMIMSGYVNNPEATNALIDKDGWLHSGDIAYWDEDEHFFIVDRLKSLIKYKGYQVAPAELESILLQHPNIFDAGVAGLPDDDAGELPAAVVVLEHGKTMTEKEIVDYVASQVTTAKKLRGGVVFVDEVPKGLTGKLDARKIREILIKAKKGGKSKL
SMILES,remaining at 0 min [2] [%],Activity (MDCK [6]),CC50 at 5 day [7] [µM],remaining at 0.25 h [17] [%],remaining at 0.5 h [22] [%],Kinetic_solubility [25] [µM],Activity (Saccharomyces cerevisiae),inhibition [27],EC50 (Influenza A virus [28]) [µM],EC90 (Influenza A virus [28]) [µM],EC50 (Influenza A virus H3N2) [µM],EC90 (Influenza A virus H3N2) [µM],Activity (Influenza B virus),fold change (FC) (Influenza A virus [32]),other results
COc1cc(-c2ccnc3c2c(C)nn3-c2cccc(C(F)(F)F)c2)ccc1O,100,Non-Toxic,24.5 to 49,25,16,1.7,Non-Toxic,,,,,,,,Activity [1]: Non-Toxic; Tmax [3]: 4.98 min; Cmax [4]: 36200 ng/mL; AUC(0-t) [5]: 119000 ng·h/mL; Activity [8]: Non-Toxic; Papp [9]: 0.13 ×10⁻⁶ cm/s; half-life [10]: 5.2 h; Cmax [11]: 64000 ng/mL; AUC(0-inf) [12]: 49100 ng·h/mL; Tmax [13]: 4.98 min; AUC(0-t) [14]: 49100 ng·h/mL; AUC(0-inf) [15]: 5970 ng·h/mL; Tmax [16]: 4.98 min; Cmax [18]: 4470 ng/mL; Activity [19]: Non-Toxic; half-life [20]: 5.3 h; AUC(0-inf) [21]: 120000 ng·h/mL; Papp [23]: 0.38 ×10⁻⁶ cm/s; AUC(0-t) [24]: 5960 ng·h/mL; half-life [26]: 5 h
O=C(NCCCc1ccccc1)c1ccccc1O,,,,,,,,Active,,,,,,,
NC(=O)c1ncn([C@@H]2O[C@H](CO)[C@@H](O)[C@H]2O)n1 [RIBAVIRIN],,,,,,,,,2.2,3.5,28.8,34.9,,,
Cc1nn(-c2ccc(Cl)cc2)c2nc(N)c(C#N)c(-c3ccc(O)c(O)c3)c12,100,Non-Toxic,20.4 to 31.9,93,90,1.9,Non-Toxic,Active,> 50,> 50,> 50,> 50,inactive,256,Papp [9]: 0.34 ×10⁻⁶ cm/s; Activity [29]: inactive; inhibition [30]: Active; Papp [23]: 2.64 ×10⁻⁶ cm/s; Activity (Influenza A virus [31]): inactive
CCOc1cc(-c2c(C#N)c(O)nc3c2c(C)nn3-c2ccc(F)cc2)ccc1O,,Non-Toxic,,,,,,,1.7,4.9,47.6,> 50,inactive,2,CC50 (MDCK [33]): > 50 µM
COc1cc(-c2c(C#N)c(N)nc3c2c(C)nn3-c2ccc(C)c(C)c2)cc(OC)c1OC,,Non-Toxic,,,,,,,,,,,,0,
COc1ccc(-c2c(C#N)c(N)nc3c2c(C)nn3-c2ccc(Cl)cc2)cc1OC,,Non-Toxic,,,,,,,,,,,,0,
COc1cc(-c2c(C#N)c(N)nc3c2c(C)nn3-c2ccc(F)cc2)cc(OC)c1OC,,Non-Toxic,0.87 to 6,,,,,,18.3,42.4,> 50,> 50,inactive,0,
COc1cc(-c2c3c(C)nn(-c4ccccc4)c3nc3[nH]c(=O)[nH]c(=O)c23)ccc1O,,Non-Toxic,,,,,,,,,,,,2,
Cc1nn(-c2ccc(F)cc2)c2nc(N)c(C#N)c(-c3ccc(O)c(O)c3)c12,,Non-Toxic,,,,,,,,,,,,16,
COc1cc(-c2c(C#N)c(N)nc3c2c(C)nn3-c2ccc(F)cc2)ccc1O,100,Non-Toxic,24.7 to 48.3,74,60,3,Non-Toxic,Active,2.1,4.6,10.1,> 50,inactive,256,Activity [29]: inactive; inhibition [30]: Active; Activity (Influenza A virus [31]): inactive
Cc1ccc(-n2nc(C)c3c(-c4ccc(O)c(O)c4)c(C#N)c(N)nc32)cc1C,100,Non-Toxic,24.5 to 39.3,78,64,11.6,Non-Toxic,Active,1.2,3.4,> 50,> 50,inactive,256,Activity [29]: inactive; inhibition [30]: Active; Activity (Influenza A virus [31]): inactive
